# Granule exo inh = LAMP-1 surface exposure blockers, TALL-104 cells – cell-based, flow cytometry, MLPCN library, primary screen. TALL-104 LAMP-1 surface exposure; cells stimulated with thapsigargin and PMA. inhibition, % at 10 µM. 360,000 tested, 0.66% active. AID 651702, 2012;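 active = inhibition above about 55%, limit read from the data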
# T cell modulator = modulators of CD8 T cell-vesicle binding, primary screen, mouse 2C CD8+ T cells, flow cytometry; 2C CD8+ T cell-vesicle binding; hits give low values; response (vesicle binding), % at 7 µM; 330,000 tested, 0.068% active; AID 2052, 2009;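 active = response, share of CD8 T cells binding vesicles, and their 90th percentile fluorescence all below set limits, cut at about 80% in these data, passing the limit was not always enough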;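 note: values below 100% mean blocked vesicle binding to the CD8+ T cells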
#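 Also added: QL9-peptide-loaded Drosophila micro-vesicles bearing Ld, ICAM-1 and B7-1; Test system: purified 2C TCR transgenic mouse naive CD8+ T cells; Measured by: cytometric PE anti-B7-1 and Alexa647 anti-CD8 signals after 1% paraformaldehyde fixation; Timing: binding step 1.5 h, 37 °C, antibody labelling 20 min, ice.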
# V-ATPase pH = regulators of yeast V-ATPase proton pumping, primary screen, pHLuorin cytosolic pH fluorescence | AID 504577, 2011 | response, % at 10 µM | S. cerevisiae | 350,000 tested, 0.37% active; in the data active = response mostly above about 7.3%, no sharp cut-off; inactive = mostly below about 5.4%; note: actives read high
# rCAG RNA binder = binders of r(CAG) RNA repeats, primary screen, biochemical, fluorescence | 370,000 tested, 1.3% active | inhibition, % at 3 µM | r(CAG) RNA repeat, TO-PRO-1 dye displacement fluorescence;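 active = inhibition above the plate cutoff, the mean of all test compounds on that plate plus 3 SD, cut at about 35% in these data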;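 note: 0% = DMSO alone and 100% = 100 µM mitoxantrone as full dye displacement; higher means more dye released from RNA so lower well fluorescence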
# Beta2AR agonist = beta2AR agonists driving receptor internalization, primary screen, cell-based, FAP fluorogen, flow cytometry; Am2.2-beta2AR cells; response, % (no concentration beside the values); Beta-2 adrenergic receptor (Homo sapiens), P07550; 340,000 tested, 0.43% active;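 active = response above a set limit, near 3 SD of response in nonfluorescent compounds, cut at about 42% in these data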
# Target sequence (P07550 whole entry, looked up): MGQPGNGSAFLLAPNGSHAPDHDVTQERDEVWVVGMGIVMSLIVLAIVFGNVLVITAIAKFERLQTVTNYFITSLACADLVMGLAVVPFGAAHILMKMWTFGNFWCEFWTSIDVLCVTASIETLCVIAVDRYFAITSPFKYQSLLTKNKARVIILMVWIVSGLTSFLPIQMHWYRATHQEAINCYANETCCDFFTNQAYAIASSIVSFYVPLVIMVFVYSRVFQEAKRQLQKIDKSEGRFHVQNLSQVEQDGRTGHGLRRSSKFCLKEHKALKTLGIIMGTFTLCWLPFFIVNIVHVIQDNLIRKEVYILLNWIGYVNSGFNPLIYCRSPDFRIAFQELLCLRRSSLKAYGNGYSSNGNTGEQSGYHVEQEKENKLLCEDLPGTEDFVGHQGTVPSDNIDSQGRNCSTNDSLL
# MPTP block = mitochondrial permeability transition pore inhibitors, primary screen, biochemical, isolated mouse mitochondria, absorbance; Ca2+ swelling absorbance, 30 min; inhibition, % at 10 µM; 360,000 tested, 1.4% active; AID 602449, 2012;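 active = inhibition of 50% or more, scaled per plate between neutral and stimulator controls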;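 note: 0% = DMSO wells given calcium and 100% = 1 mM EGTA wells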
# rCAG binder conf = small molecules binding CAG repeat RNA – biochemical, fluorescence, confirmation | shares compounds with rCAG RNA binder | inhibition, % at 3 µM | AID 652065, 2013 | 4,300 tested, 70% active | r(CAG) RNA repeat, TO-PRO-1 dye displacement fluorescence;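 active = inhibition above a per-plate cutoff, the mean inhibition of sample wells plus 3 SD, cut at about 35% in these data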;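 note: loss of TO-PRO-1 fluorescence as compound displaces dye from 1x1 AA loop RNA; 0% = DMSO only wells and 100% = 100 µM mitoxantrone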
# DNA CAG counter = displacement of TO-PRO-1 from CAG DNA duplex, counter-screen for rCAG RNA repeat binder project, biochemical, fluorescence, TO-PRO-1 dye, d(CAG) DNA oligo. shares compounds with rCAG RNA binder. d(CAG) DNA oligo TO-PRO-1 dye displacement. inhibition, % at 3 µM. 4,300 tested, 94% active;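 active = inhibition above its plate's cutoff, the mean test-well inhibition plus 3 SD, cut at about 4.8% in these data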;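 note: 0% = DNA dye mix with DMSO and 100% = 100 µM mitoxantrone; hits displace the dye from DNA and so lower well fluorescence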
# DNA CAG DR = inhibitors of DNA CAG/GTC TO-PRO-1 complex, dose response, counter-screen for rCAG RNA repeat binder project, biochemical, fluorescence, TO-PRO-1 dye. DNA CAG/GTC duplex TO-PRO-1 dye displacement fluorescence. 250 tested, 20% active. shares compounds with rCAG RNA binder. IC50, µM. AID 686960, 2013; in the data active = IC50 below about 10 µM
# An asterisk follows results filed as active; i = inactive; ? = inconclusive; . = no result shown. Sampled rows, rich in hits. Any-hit rate of the full collection: about 3.8%.
SMILES,Granule exo inh,T cell modulator,V-ATPase pH,rCAG RNA binder,Beta2AR agonist,MPTP block,rCAG binder conf,DNA CAG counter,others
COc1ccc(/C=C/S(=O)(=O)NC2CCCC2)c(CNC(=O)OC(C)(C)C)c1,.,.,.,2,.,.,.,.,
Cc1cc(-c2csc(NC(=O)c3cc4ccccc4o3)n2)c(C)n1C,-2,256,-1,44*,8,-2,52*,25*,
O=C(NC1CCCCN(Cc2ccc(Cl)cc2)C1=O)C(c1ccccc1)c1ccccc1 (stereo not drawn),.,.,.,9,.,.,.,.,
COc1ccc(-n2c(SCC(=O)C(C)(C)C)nc3c(sc(=S)n3-c3ccccc3)c2=O)c(OC)c1,-19,138,4,11,1,0,.,.,
COc1ccc(C(=O)NNC(=S)NC(=O)c2cc(-c3ccccc3)nc3ccccc23)cc1,4,767,3,65*,-1,34,79*,33*,
Cc1ccc2nc(-c3ccc(NC(=O)CSCC(=O)O)cc3)sc2c1,8,223,6,53*,-4,6,39*,11*,
COC(=O)[C@]12C[C@H](CC(=O)NCc3cccc(C(F)(F)F)c3)C(=O)N(CCc3ccc(OC)c(OC)c3)C1=C[C@H](COCc1ccccc1)O[C@@H]2C,.,.,.,2,.,.,.,.,
Cc1ccc(S(=O)(=O)Oc2ccc(C3C4=C(CCCC4=O)N(CCC(=O)O)C4=C3C(=O)CCC4)cc2Cl)cc1,0,174,-3,36*,0,-3,37*,11*,
CC(C)C(N)c1csc(NC(=O)Nc2cccc(C(F)(F)F)c2)n1 (stereo not drawn),?,.,.,42*,.,5,45*,4,DNA CAG DR=>30
CCOC(=O)C(Cc1ccccc1)CP(=O)(OC)[C@@H](C)NC(=O)OCc1ccccc1 (stereo partly drawn),.,.,.,-1,.,.,.,.,
CCCCC(NC(=O)Cc1c(C)c2cc3c(-c4ccccc4)coc3c(C)c2oc1=O)C(=O)O (stereo not drawn),14,923,0,37*,12,1,65*,24*,
O=C(Nc1ccc(S(=O)(=O)Nc2cnc3ccccc3n2)cc1)c1cc(F)c(F)cc1Cl,-11,449,1,40*,6,-2,28,4,
CC(C)C[C@H](N)c1nnc(SCC(=O)Nc2ccc(Br)cc2)o1,0,224,-1,-1,11,-2,.,.,
O=C(Nc1ccc2c(c1)Cc1ccccc1-2)NC1CCCCN(Cc2cccc(Cl)c2)C1=O (stereo not drawn),.,.,.,6,.,.,.,.,
Cc1ccc(S(=O)(=O)N2[C@@H](c3ccc(Br)cc3)C(C(=O)O)=CC[C@H]2c2cccc(C)c2)cc1,1,252,-1,5,5,1,.,.,
COc1ccc(-c2csc(NC(=O)Cc3cccc4ccccc34)c2C(=O)O)cc1,2,.,-2,61*,5,11,54*,17*,
Cc1cc(C=C2C(=O)c3ccccc3C2=O)c(C)n1-c1cccc(C(=O)O)c1,-1,342,-2,56*,-2,1,51*,15*,
Cn1c2ccccc2c2cc(/C=N/NC(=O)c3cc(O)cc(O)c3)ccc21,10,228,0,43*,5,-1,34,18*,
Oc1c(N=Nc2nn[nH]n2)ccc2ccccc12,15,.,.,47*,.,5,61*,30*,
C/C(=N\NC(=O)C(c1ccccc1)c1ccccc1)c1ccc(O)cc1,2,360,2,-1,-16,0,.,.,
O=C(Nc1ccc(NC(=O)c2cccs2)cc1)c1cccs1,-10,224,-4,2,-10,0,.,.,
Cc1nc(N2CCOCC2)c2c(C)c(C(=O)Nc3ccccc3C(F)(F)F)sc2n1,-9,276,2,-8,0,1,.,.,
COc1cccc(CNC(=O)Cn2c(-c3ccccc3)cc(C(C)=O)c2C)c1,.,.,.,8,.,.,.,.,
Clc1cccc(-c2nc(-c3ccc(-c4nn[nH]n4)cc3)no2)c1,-4,273,-4,36*,5,6,62*,19*,DNA CAG DR=i
O=C(O)c1cccc(NC(=S)NC(NC(=O)c2cccc([N+](=O)[O-])c2)C(Cl)(Cl)Cl)c1 (stereo not drawn),-3,212,-5,53*,6,4,30,8.7*,
SMILES,Granule exo inh,T cell modulator,V-ATPase pH,rCAG RNA binder,Beta2AR agonist,MPTP block,rCAG binder conf,DNA CAG counter,others
O=C(CSc1nnc(-c2cccnc2)n1Cc1ccco1)Nc1ccc(Cl)c(Cl)c1,.,.,.,6,.,.,.,.,
CCCCNC(=O)NS(=O)(=O)c1ccc(NC(=O)CSc2nnc(-c3cccs3)n2-c2ccc(OC)cc2)cc1,.,.,.,54*,.,.,62*,23*,
COc1ccc(/C=C/S(=O)(=O)NCc2ccc(F)cc2)c(CNC(=O)OC(C)(C)C)c1,.,.,.,3,.,.,.,.,
Cc1ccc(C)c(NC(=O)CSc2sc3c(O)cc(=O)[nH]c3c2C#N)c1,19,380,0,51*,15,-1,29,11*,
Cc1sc(NC(=O)C2CCCO2)c(C(N)=O)c1C (stereo not drawn),-1,305,-1,42*,19,0,12,3,
COc1cc(NC(=O)c2ccccc2)c(C)cc1NC(=O)CSc1nnc(-c2cnccn2)n1-c1ccc(C)cc1,.,.,.,11,.,.,.,.,
O=C1NN(c2cccc(Br)c2)C(=O)/C1=C\c1ccc(O)cc1,2,74,4,72*,4,2,27,11*,
CC1c2[nH]c3ccccc3c2CCN1C(=O)Nc1ccccc1 (stereo not drawn),-1,189,1,2,-13,-1,.,.,
COC(=O)[C@]12C[C@H](CC(=O)NCCCN3CCCC3=O)C(=O)N(Cc3ccco3)C1=C[C@H](COCc1ccccc1)O[C@@H]2C,.,.,.,7,.,.,.,.,
O=C(NNC(=O)c1ccccc1OCc1ccccc1)c1ccccc1F,-10,56,0,-1,-3,0,.,.,
CC(C)c1cc(C(=O)O)c2ccccc2n1,-5,448,2,40*,-7,0,-1,-1,
CC(=O)O[C@@H]1C=C[C@@H](C#Cc2ccc(C(C)(C)C)cc2)O[C@@H]1COC(=O)Nc1ccccc1,.,.,.,14,.,.,.,.,
Nc1ccc(O)c2c1C(=O)c1ccccc1C2=O,4,590,2,24,0,11,.,.,
